In ChEMBL document CHEMBL2311341, “Design, synthesis and inhibitory activities of naringenin derivatives on human colon cancer cells” (Bioorg Med Chem Lett, 2013):

Tests used:
[1] = system: Radical scavenging activity; assay: Antioxidant activity assessed as DPPH radical scavenging activity by spectrophotometry; assay type: functional; parameters: concentration or dose not given beside the values
HCT-116 = assay: Cytotoxicity against human HCT116 cells after 7 days by crystal violet staining based clonogenic assay; assay type: functional, cell-based; settings: HCT-116, 168 h
Procedure, shortened: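 HCT116 cells in DMEM with 10% heat-inactivated FBS, seeded at 5 × 10³ cells/well in 24-well plates, untreated or exposed to four compound concentrations for 7 days. Colonies were fixed with 6% glutaraldehyde and stained with 0.1% crystal violet, and survival density was read by densitometry. IC50 came from curve fitting. The whole experiment was repeated independently three times.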

[2] = biological target: Cyclin-dependent kinase 2/cyclin E1 (Homo sapiens) (UniProt P24864+P24941); assay: Inhibition of CDK2/cyclinE (unknown origin) using histone-H1 and [gamma-33P]ATP at 10 uM by scintillation counting; assay type: protein-complex assay
Procedure, shortened: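 CDK2/cyclin E was run under a commercial kinase-profiling protocol in 8 mM MOPS pH 7.0 with 0.2 mM EDTA, 0.1 mg/ml histone H1, 10 mM magnesium acetate and 10 micromolar ATP including γ-³³P-ATP (500 cpm/pmol). Incorporation was measured by scintillation counting, with the no-inhibitor count set as 100% activity. Runs were done in triplicate.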

inhibition [2] [%] | Compound | Activity [1] [%] | IC50 (HCT-116) [µM]
42.1 | CC(C)C(=O)Oc1cc(O)c2c(c1)OC(c1ccc(O)cc1)CC2=O (configuration not stated) | 15.4 | 15.9
84 | C=CCOc1cc(O)c2c(c1)OC(c1ccc(O)cc1)CC2=O (configuration not stated) | 20.7 | 1.91
42 | O=C(Oc1ccccc1)Oc1cc(O)c2c(c1)OC(c1ccc(O)cc1)CC2=O (configuration not stated) | 15.9 | 20
 | O=C1O[C@H]([C@@H](O)CO)C(O)=C1O | 89.1 | 
83.6 | O=C(Oc1cc(O)c2c(c1)OC(c1ccc(O)cc1)CC2=O)c1cccs1 (configuration not stated) | 11.2 | 1.2
62.3 | CCOC(=O)N/N=C1\CC(c2ccc(O)cc2)Oc2cc(O)cc(O)c21 (configuration not stated) | 70.6 | 4.35
48.9 | Cc1ccccc1C(=O)Oc1cc(O)c2c(c1)OC(c1ccc(O)cc1)CC2=O (configuration not stated) | 14.2 | 6.03

Compound | inhibition [2] [%] | Activity [1] [%] | IC50 (HCT-116) [µM]
O=C1CC(c2ccc(O)cc2)Oc2cc(O)cc(O)c21 (racemic) | 14.9 | 59.3 | 36.8
